ChEMBL document CHEMBL1811802, “Synthesis and significant cytostatic activity of 7-hetaryl-7-deazaadenosines” (J Med Chem, 2011)

How the values were obtained:
[1] = Inhibition of RNA polymerase 2 in human HeLaScribe nuclear extracts after 1 hr; conditions: read-out: IC50
How it was run: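 HeLaScribe nuclear extract transcription with CMV(+) template DNA, 3 mM MgCl2, 400 μM CTP/GTP/UTP, 25 μM [33P]ATP. Inhibitor preincubated 5 min at 30 °C, then 1 h at 30 °C. Products run on 6% urea–polyacrylamide gel; full-length transcript quantified; IC50 is 50% product decrease.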

PC-3 [2] = assay: Cytostatic activity against human PC3 cells after 5 days by SRB assay; assay type: functional; conditions: PC-3, 120 h
How it was run: (§1)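 Cells seeded per line density, overnight at 37 °C; day-zero plate TCA-fixed. 5-fold serial dilutions added, 5-day incubation; TCA fixation, 0.057% SRB in 1% acetic acid 30 min, dye dissolved in 10 mM Tris pH 10.5, A500. Growth relative to day-zero and untreated; GIC50 from sigmoidal dose–response fit; mean of two independent experiments.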

[3] = Cytostatic activity against human Hs578 cells after 5 days by SRB assay; assay type: functional; conditions: Hs578, 120 h; how it was run: as §1
DU-145 [4] = assay: Cytostatic activity against human DU145 cells after 5 days by SRB assay; assay type: functional; conditions: DU-145, 120 h; how it was run: as §1
NCI-H23 = assay: Cytostatic activity against human NCI-H23 cells after 5 days by SRB assay; assay type: functional; conditions: NCI-H23, 120 h; how it was run: as §1
BT-549 [5] = assay: Cytostatic activity against human BT549 cells after 5 days by SRB assay; assay type: functional; conditions: BT-549, 120 h; how it was run: as §1
DU-145 [6] = assay: Metabolic stability in human DU145 cells assessed as nucleoside formation per million of cells at 10 uM after 6 hrs by LC/MS/MS analysis; assay type: ADME, cell-based; conditions: du-145, 6 h
How it was run: (§2)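 Du145 seeded at 60% confluence in MEM/10% FBS; next day exposed to 10 μM compound for 6 or 24 h. Cells trypsinized, extracted in 70% MeOH, dried, resuspended in 1 mM ammonium phosphate pH 8.5. Nucleoside, NMP and NTP quantified by ion-pairing (dimethylhexylamine) LC/MS/MS against untreated-cell-extract standard curves; pmol per million cells.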

DU-145 [7] = assay: Metabolic stability in human DU145 cells assessed as sodium ((2R,3S,4R,5R)-5-(4-amino-7H-pyrrolo[2,3-d]pyrimidin-7-yl)-3,4-dihydroxytetrahydrofuran-2-yl)methyl hydrogenphosphate-NMP formation per million of cells at 10 uM after 24 hrs by LC/MS/MS analysis; assay type: ADME, cell-based; conditions: du-145, 24 h; how it was run: as §2
A549 = assay: Cytostatic activity against human A549 cells after 5 days by SRB assay; assay type: functional; conditions: A549, 120 h; how it was run: as §1
HCT-15 = assay: Cytostatic activity against human HCT15 cells after 5 days by SRB assay; assay type: functional; conditions: HCT-15, 120 h; how it was run: as §1
HCT-116 [8] = assay: Cytostatic activity against human HCT116 cells after 5 days by SRB assay; assay type: functional; conditions: HCT-116, 120 h; how it was run: as §1
CCRF-CEM = assay: Cytotoxicity against human CCRF-CEM cells after 3 days by XTT assay; assay type: functional, cell-based; conditions: 72 h
How it was run: (§3)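 Suspension-grown cell lines, 3-day compound incubation; viability read by XTT metabolic assay; IC50 averaged from four independent experiments.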

DU-145 [9] = assay: Metabolic stability in human DU145 cells assessed as sodium ((2R,3S,4R,5R)-5-(4-amino-7H-pyrrolo[2,3-d]pyrimidin-7-yl)-3,4-dihydroxytetrahydrofuran-2-yl)methyl hydrogentriphosphate-NTP formation per million of cells at 10 uM after 6 hrs by LC/MS/MS analysis; assay type: ADME, cell-based; conditions: du-145, 6 h; how it was run: as §2
[10] = Cytotoxicity against human HeLaS3 cells after 3 days by XTT assay; assay type: functional, cell-based; conditions: HeLa S3, 72 h; how it was run: as §3
DU-145 [11] = assay: Metabolic stability in human DU145 cells assessed as sodium ((2R,3S,4R,5R)-5-(4-amino-7H-pyrrolo[2,3-d]pyrimidin-7-yl)-3,4-dihydroxytetrahydrofuran-2-yl)methyl hydrogentriphosphate-NTP formation per million of cells at 10 uM after 24 hrs by LC/MS/MS analysis; assay type: ADME, cell-based; conditions: du-145, 24 h; how it was run: as §2
DU-145 [12] = assay: Metabolic stability in human DU145 cells assessed as nucleoside formation per million of cells at 10 uM after 24 hrs by LC/MS/MS analysis; assay type: ADME, cell-based; conditions: du-145, 24 h; how it was run: as §2
HL-60 = assay: Cytotoxicity against human HL60 cells after 3 days by XTT assay; assay type: functional, cell-based; conditions: HL-60, 72 h; how it was run: as §3
Adenosine kinase = Adenosine kinase (Homo sapiens, UniProt P55263); assay: Inhibition of human ADK using [3H]-adenosine by scintillation counting
MT4 = assay: Cytostatic activity against human MT4 cells after 5 days by SRB assay; assay type: functional; conditions: MT4, 120 h
DU-145 [13] = assay: Metabolic stability in human DU145 cells assessed as sodium ((2R,3S,4R,5R)-5-(4-amino-7H-pyrrolo[2,3-d]pyrimidin-7-yl)-3,4-dihydroxytetrahydrofuran-2-yl)methyl hydrogenphosphate-NMP formation per million of cells at 10 uM after 6 hrs by LC/MS/MS analysis; assay type: ADME, cell-based; conditions: du-145, 6 h; how it was run: as §2
HeLa = assay: Cytotoxicity against human HeLa cells after 3 days by MTT assay; assay type: functional, cell-based; conditions: 72 h
SK-OV-3 = assay: Cytotoxicity against human SKOV3 cells after 3 days by MTT assay; assay type: functional, cell-based; conditions: SK-OV-3, 72 h
BT-549 [14] = assay: Cytotoxicity against human BT549 cells after 3 days by MTT assay; assay type: functional, cell-based; conditions: BT-549, 72 h
HPAC = assay: Cytotoxicity against human HPAC cells after 3 days by MTT assay; assay type: functional, cell-based; conditions: 72 h
LNCaP = assay: Cytotoxicity against human LNCAP cells after 3 days by MTT assay; assay type: functional, cell-based; conditions: 72 h
SK-MEL-2 = assay: Cytotoxicity against human SK-MEL-2 cells after 3 days by MTT assay; assay type: functional, cell-based; conditions: SK-MEL-2, 72 h
EL4 = assay: Cytotoxicity against mouse EL4 cells after 3 days by MTT assay; assay type: functional, cell-based; conditions: EL4, 72 h
SK-N-AS = assay: Cytotoxicity against human SK-N-AS cells after 3 days by MTT assay; assay type: functional, cell-based; conditions: 72 h
K562 [15] = assay: Cytotoxicity against human paclitaxel resistant K562 cells after 3 days by MTT assay; assay type: functional, cell-based; conditions: K562, 72 h
[16] = Cytotoxicity against human MES-SA cells after 3 days by MTT assay; assay type: functional, cell-based; conditions: 72 h
HCT-116 [17] = assay: Cytotoxicity against human HCT116 cells after 3 days by MTT assay; assay type: functional, cell-based; conditions: HCT-116, 72 h
[18] = Cytotoxicity against human NCI-H146 cells after 3 days by MTT assay; assay type: functional, cell-based; conditions: NCI-H146, 72 h
HT-29 = assay: Cytotoxicity against human HT-29 cells after 3 days by MTT assay; assay type: functional, cell-based; conditions: HT-29, 72 h
MAT-Ly-Lu = assay: Cytotoxicity against rat MAT-LyLu cells after 3 days by MTT assay; assay type: functional, cell-based; conditions: 72 h
[19] = Cytotoxicity against human CEM-DNR-bulk cells after 3 days by MTT assay; assay type: functional, cell-based; conditions: 72 h
K562 [20] = assay: Cytotoxicity against human K562 cells after 3 days by MTT assay; assay type: functional, cell-based; conditions: K562, 72 h
PC-3 [21] = assay: Cytotoxicity against human PC3 cells after 3 days by MTT assay; assay type: functional, cell-based; conditions: PC-3, 72 h
[22] = Cytotoxicity against mouse P388D1 cells after 3 days by MTT assay; assay type: functional, cell-based; conditions: P388D1, 72 h
[23] = Cytotoxicity against human U87MG cells after 3 days by MTT assay; assay type: functional, cell-based, U-87MG ATCC; conditions: U-87 MG, 72 h
L1210 = assay: Cytotoxicity against mouse L1210 cells after 3 days by MTT assay; assay type: functional, cell-based; conditions: L1210, 72 h
BV-173 = assay: Cytotoxicity against human BV173 cells after 3 days by MTT assay; assay type: functional, cell-based; conditions: BV-173, 72 h
BJ = assay: Cytotoxicity against human BJ cells after 3 days by MTT assay; assay type: cell-based; conditions: 72 h
CT26 = assay: Cytotoxicity against mouse CT26 cells after 3 days by MTT assay; assay type: functional, cell-based; conditions: CT26, 72 h
C6 = assay: Cytotoxicity against rat C6 cells after 3 days by MTT assay; assay type: functional, cell-based; conditions: C6, 72 h
MCF7 = assay: Cytotoxicity against human MCF7 cells after 3 days by MTT assay; assay type: functional, cell-based; conditions: MCF7, 72 h
MDA-MB-231 = assay: Cytotoxicity against human MDA-MB-231 cells after 3 days by MTT assay; assay type: functional, cell-based; conditions: MDA-MB-231, 72 h

Chain of Adenosine kinase (P55263 whole entry): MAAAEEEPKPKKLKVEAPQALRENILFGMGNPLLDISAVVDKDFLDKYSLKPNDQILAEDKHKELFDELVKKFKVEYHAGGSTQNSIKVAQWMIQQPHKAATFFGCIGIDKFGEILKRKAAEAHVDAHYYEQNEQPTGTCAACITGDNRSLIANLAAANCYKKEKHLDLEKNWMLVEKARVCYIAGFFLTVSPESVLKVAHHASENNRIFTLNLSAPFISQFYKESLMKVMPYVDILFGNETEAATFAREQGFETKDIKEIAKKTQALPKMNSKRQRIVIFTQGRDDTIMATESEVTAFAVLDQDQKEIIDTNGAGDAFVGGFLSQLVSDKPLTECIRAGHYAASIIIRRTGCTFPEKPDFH

GI50 (PC-3 [2]) [nM]	GI50 (DU-145 [4]) [nM]	GI50 (NCI-H23) [nM]	GI50 (BT-549 [5]) [nM]	GI50 (A549) [nM]	GI50 (HCT-116 [8]) [nM]	IC50 (Adenosine kinase) [µM]	SMILES	GI50 [3] [nM]	IC50 (CCRF-CEM) [nM]	IC50 [10] [nM]	IC50 (HL-60) [µM]	GI50 (MT4) [nM]	IC50 (HeLa) [nM]	IC50 (SK-OV-3) [µM]	IC50 (BT-549 [14]) [nM]	IC50 (HPAC) [nM]	IC50 (LNCaP) [nM]	IC50 (SK-MEL-2) [µM]	IC50 (EL4) [µM]	IC50 (SK-N-AS) [µM]	also measured
							Nc1ncnc2c1c(-c1ccsc1)cn2[C@@H]1O[C@H](COP(=O)(O)OP(=O)(O)OP(=O)(O)O)[C@@H](O)[C@H]1O														IC50 [1]: 91 µM
> 20000	> 20000	> 20000	> 20000	> 20000	> 20000	> 5	Nc1ncnc2c1c(-c1ccccc1)cn2[C@@H]1O[C@H](CO)[C@@H](O)[C@H]1O	> 20000	> 10000	> 10000	> 10	> 20000									Stability (DU-145 [6]): 32.91 pmol; Stability (DU-145 [7]): 6.68 pmol; GI50 (HCT-15): > 20 µM; Stability (DU-145 [9]): 0.13 pmol; Stability (DU-145 [11]): 0.27 pmol; Stability (DU-145 [12]): 68.8 pmol; Stability (DU-145 [13]): 6.23 pmol
418	330	198	28	34	15	> 5	Nc1ncnc2c1c(-c1ccoc1)cn2[C@@H]1O[C@H](CO)[C@@H](O)[C@H]1O	21	70	20	9.06	170	350	> 10	452	133	112	> 10	> 10	> 10	IC50 (K562 [15]): 147 nM; IC50 [16]: 1330 nM; IC50 (HCT-116 [17]): 425 nM; IC50 [18]: > 10 µM; IC50 (HT-29): 394 nM; IC50 (MAT-Ly-Lu): 1860 nM; IC50 [19]: 364 nM; IC50 (K562 [20]): 200 nM; IC50 (PC-3 [21]): > 10 µM; IC50 [22]: 139 nM; IC50 [23]: > 10 µM; IC50 (L1210): 445 nM; IC50 (BV-173): 68 nM; IC50 (BJ): > 10 µM; IC50 (CT26): 1670 nM; IC50 (C6): > 10 µM; IC50 (MCF7): 9.74 µM; IC50 (MDA-MB-231): 126 nM
1320	97	73	28	16	7	> 5	Nc1ncnc2c1c(-c1ccsc1)cn2[C@@H]1O[C@H](CO)[C@@H](O)[C@H]1O	50	110	60	6.62	124	124	> 10	120	110	68	> 10	> 10	> 10	IC50 (K562 [15]): 93 nM; IC50 [16]: 76 nM; IC50 (HCT-116 [17]): 194 nM; IC50 [18]: > 10 µM; IC50 (HT-29): 184 nM; IC50 (MAT-Ly-Lu): 525 nM; IC50 [19]: 110 nM; IC50 (K562 [20]): 67 nM; IC50 (PC-3 [21]): > 10 µM; IC50 [22]: 76 nM; IC50 [23]: > 10 µM; IC50 (L1210): 199 nM; IC50 (BV-173): 29 nM; IC50 (BJ): > 10 µM; IC50 (CT26): 225 nM; IC50 (C6): 8.29 µM; IC50 (MCF7): 7.25 µM; IC50 (MDA-MB-231): 82 nM
